Active and inactive are the calls of the source. No cut-off for these calls is given here.
What was measured:
[1] = molecular target: T1, C-X-C chemokine receptor type 4 (Homo sapiens, UniProt P61073); assay: Competitive binding affinity to CXCR4 receptor (unknown origin) expressed in CHO cells incubated for 40 mins by 12G5 antibody based fluorescence analysis; assay type: cell-based
[2] = molecular target: T1, C-X-C chemokine receptor type 4; assay: Antagonist activity at CXCR4 (unknown origin) expressed in CHO cells assessed as reduction in basal phosphorylated AKT expression at 50 uM incubated for 30 mins followed by measured after 5 mins by Western blot analysis; assay type: cell-based
[3] = tested on: C-X-C chemokine receptor type 4 (Homo sapiens), P61073 [W195A]; assay: Competitive binding affinity to CXCR4 W195A mutant (unknown origin) expresssed in CHO cells at 200 nM incubated for 30 mins by 12G5 antibody based fluorescence analysis; assay type: cell-based
Method in brief: (§1)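 Wild-type or mutant CXCR4 cells (5×10⁵/well) incubated with single 200 nM concentration in FACS buffer (0.5% BSA, 0.05% azide in PBS) plus 12G5 anti-CD184 antibody, 30 min on ice; washed, FITC anti-mouse IgG 30 min on ice; fluorescence 485ex/528em; duplicates, ≥3 independent experiments, normalized as percent of control.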

[4] = tested on: C-X-C chemokine receptor type 4 (Homo sapiens), P61073 [W94A]; assay: Competitive binding affinity at CXCR4 W94A mutant (unknown origin) expressed in CHO cells at 200 nM incubated for 30 mins by 12G5 antibody based fluorescence analysis; assay type: cell-based; method in brief: as §1
[5] = Stability of compound in 10% FBS assessed as compound remaining at 1mM after 1 hr by HPLC analysis relative to control; assay type: ADME, cell-free, Bos taurus, Serum; details: cattle, read-out: Stability
Method in brief: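 Peptide dissolved at 1 mM in culture medium with 10% FBS, incubated at 37°C; samples taken over time and analysed by C18 HPLC, UV 220 nm; remaining peptide from peak intensity relative to original peak.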

[6] = tested on: Human immunodeficiency virus 1; assay: Antiviral activity against Human immunodeficiency virus 1 NL4-3 infected in human PBMC cells assessed as inhibition of extracellular p24 level preincubated with cells for 2 hrs followed by viral infection for 2 hrs and measured after 5 days by ELISA
[7] = molecular target: T1, C-X-C chemokine receptor type 4; assay: Antagonist activity at CXCR4 (unknown origin) in CHO cells assessed as reduction in SDF-1alpha-induced Akt phosphorylation level at 50 uM incubated for 30 mins followed by SDF1-alpha addition measured after 5 mins by Western blot analysis; assay type: cell-based
Method in brief: (§2)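 CXCR4-expressing CHO cells grown in DMEM with 10% FBS, seeded at 10^6 cells/well for 24 h, then moved to serum-free medium. Cells were pretreated with 50 μM peptide for 30 min, then stimulated with 12.5 nM SDF-1α for 5 min. Lysates were adjusted to 3 mg/mL, run on 12% SDS-PAGE and immunoblotted for phospho-AKT/ERK with ECL detection. Bands were quantified by densitometry as % control.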

[8] = molecular target: T1, C-X-C chemokine receptor type 4; assay: Antagonist activity at CXCR4 receptor in human SupT1 cells assessed as inhibition of SDF-1alpha-induced calcium release preincubated for 2 to 3 mins followed by SDF-1alpha addition by Fluo-4AM dye based fluorescence assay; assay type: functional, cell-based
Method in brief: (§3)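 SupT1 cells loaded with Fluo-4AM (2 µM) plus probenecid (5 µM) for 30 min at 37°C in HBSS/20 mM HEPES, washed; 1×10⁶ cells/mL exposed to compound 2–3 min, then stimulated with 50 nM SDF-1α; fluorescence read at […]/510em.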

[9] = tested on: C-X-C chemokine receptor type 4 (Homo sapiens), P61073 [E288Q]; assay: Binding affinity to CXCR4 E288Q mutant (unknown origin) expresssed in CHO cells at 200 nM incubated for 30 mins by 12G5 antibody based fluorescence analysis; assay type: cell-based; method in brief: as §1
[10] = molecular target: T1, C-X-C chemokine receptor type 4; assay: Antagonist activity at CXCR4 receptor in human SupT1 cells assessed as inhibition of SDF-1alpha-induced calcium release at 1 uM preincubated for 2 to 3 mins followed by SDF-1alpha addition by Fluo-4AM dye based fluorescence assay relative to control; assay type: functional, cell-based; method in brief: as §3
[11] = tested on: C-X-C chemokine receptor type 4 (Homo sapiens), P61073 [Y45A]; assay: Competitive binding affinity to CXCR4 Y45A mutant (unknown origin) expressed in CHO cells at 200 nM incubated for 30 mins by 12G5 antibody based fluorescence analysis; assay type: cell-based; method in brief: as §1
[12] = tested on: C-X-C chemokine receptor type 4 (Homo sapiens), P61073 [R30A]; assay: Binding affinity to CXCR4 R30A mutant (unknown origin) expresssed in CHO cells at 200 nM incubated for 30 mins by 12G5 antibody based fluorescence analysis; assay type: cell-based
Method in brief: (§4)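 Mutational mapping in CHO cells expressing wild-type or mutant CXCR4, 5×10^5 cells/well. Cells were incubated with a single 200 nM peptide concentration plus 12G5 anti-CD184 antibody in FACS buffer on ice for 30 min. FITC anti-mouse IgG was then added for 30 min on ice. Fluorescence was read at 485/528 nm and normalized to control, in duplicate across at least three experiments.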

PBMC = assay: Cytotoxicity against HIV1 NL4-3 infected in human PBMC cells assessed as cell viability at 50 uM preincubated with cells for 2 hrs followed by viral infection for 2 hrs and measured after 5 days by CellTiter-Blue assay; assay type: cell-based; details: 120 h
Method in brief: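 PBMCs were seeded at the anti-HIV assay densities and treated in parallel under the same X4 infection and compound exposure conditions. After 5 days at 37°C, viability was read by CellTiter-Blue fluorescence (560/590 nm). The top concentration tested was 50 μM.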

[13] = Stability of compound in water assessed as compound remaining at 1mM at 37 degC after 48 hrs by HPLC analysis relative to control; assay type: physicochemical; details: read-out: Stability
[14] = tested on: C-X-C chemokine receptor type 4 (Homo sapiens), P61073 [V112A]; assay: Competitive binding affinity to CXCR4 V112A mutant (unknown origin) expresssed in CHO cells at 200 nM incubated for 30 mins by 12G5 antibody based fluorescence analysis; assay type: cell-based; method in brief: as §4
[15] = tested on: C-X-C chemokine receptor type 4 (Homo sapiens), P61073 [D262N]; assay: Binding affinity to CXCR4 D262N mutant (unknown origin) expresssed in CHO cells at 200 nM incubated for 30 mins by 12G5 antibody based fluorescence analysis; assay type: cell-based; method in brief: as §1
[16] = tested on: Human immunodeficiency virus 1; assay: Antiviral activity against Human immunodeficiency virus 1 NL4-3 infected in human PBMC cells assessed as reduction in intracellular p24 level at 100 nM preincubated with cells 2 hrs followed by viral infection and measured after 24 hrs by ELISA; assay type: functional
Method in brief: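 PBMCs from healthy donors (2.5×10^6 cells/mL) were exposed to compound for 2 h, washed, and infected with HIV-1 NL4-3 at MOI 0.02 for 2 h at 37°C. Cells were washed, resuspended in complete medium and incubated 24 h. Cells were then lysed with protease inhibitor, and intracellular p24 was quantified by ELISA.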

[17] = tested on: C-X-C chemokine receptor type 4 (Homo sapiens), P61073 [Q200A]; assay: Binding affinity to CXCR4 Q200A mutant (unknown origin) expresssed in CHO cells at 200 nM incubated for 30 mins by 12G5 antibody based fluorescence analysis; assay type: cell-based; method in brief: as §4
[18] = tested on: C-X-C chemokine receptor type 4 (Homo sapiens), P61073 [Y116A]; assay: Competitive binding affinity at CXCR4 Y116A mutant (unknown origin) expressed in CHO cells at 200 nM incubated for 30 mins by 12G5 antibody based fluorescence analysis; assay type: cell-based; method in brief: as §1
[19] = molecular target: T1, C-X-C chemokine receptor type 4; assay: Inhibition of N-terminal flag-tagged CXCR4 (unknown origin) internalization expressed in CHO cells incubated for 45 mins and measured after 1 hr by FITC-labeled anti-flag antibody based fluorescence analysis
[20] = molecular target: T1, C-X-C chemokine receptor type 4; assay: Antagonist activity at CXCR4 (unknown origin) in CHO cells assessed as reduction in SDF-1alpha-induced ERK phosphorylation level at 50 uM incubated for 30 mins followed by SDF1-alpha addition measured after 5 mins by Western blot analysis; assay type: cell-based; method in brief: as §2
[21] = molecular target: T1, C-X-C chemokine receptor type 4; assay: Competitive binding affinity to CXCR4 in human SupT1 cells incubated for 40 mins by 12G5 antibody based fluorescence analysis; assay type: cell-based

T1 sequence (P61073 whole entry): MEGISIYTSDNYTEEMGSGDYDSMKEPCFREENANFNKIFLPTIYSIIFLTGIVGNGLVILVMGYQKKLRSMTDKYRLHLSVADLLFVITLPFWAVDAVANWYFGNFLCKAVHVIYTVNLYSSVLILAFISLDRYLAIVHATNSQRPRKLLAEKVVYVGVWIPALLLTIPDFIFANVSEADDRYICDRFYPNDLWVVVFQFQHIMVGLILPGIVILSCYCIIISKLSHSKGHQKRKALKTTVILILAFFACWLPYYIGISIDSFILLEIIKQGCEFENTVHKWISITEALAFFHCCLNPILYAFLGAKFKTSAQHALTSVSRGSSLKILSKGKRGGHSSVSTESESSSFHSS
Chain of C-X-C chemokine receptor type 4 (Homo sapiens), P61073 [W94A] (P61073 whole entry W94A): as the sequence (P61073 whole entry) above, with W94A counted along it
Chain of C-X-C chemokine receptor type 4 (Homo sapiens), P61073 [E288Q] (P61073 whole entry E288Q): as the sequence (P61073 whole entry) above, with E288Q counted along it
Chain of C-X-C chemokine receptor type 4 (Homo sapiens), P61073 [Y45A] (P61073 whole entry Y45A): as the sequence (P61073 whole entry) above, with Y45A counted along it
Chain of C-X-C chemokine receptor type 4 (Homo sapiens), P61073 [Y116A] (P61073 whole entry Y116A): as the sequence (P61073 whole entry) above, with Y116A counted along it
Chain of C-X-C chemokine receptor type 4 (Homo sapiens), P61073 [W195A] (P61073 whole entry W195A): as the sequence (P61073 whole entry) above, with W195A counted along it
Chain of C-X-C chemokine receptor type 4 (Homo sapiens), P61073 [R30A] (P61073 whole entry R30A): as the sequence (P61073 whole entry) above, with R30A counted along it
Chain of C-X-C chemokine receptor type 4 (Homo sapiens), P61073 [V112A] (P61073 whole entry V112A): as the sequence (P61073 whole entry) above, with V112A counted along it
Chain of C-X-C chemokine receptor type 4 (Homo sapiens), P61073 [Q200A] (P61073 whole entry Q200A): as the sequence (P61073 whole entry) above, with Q200A counted along it
Chain of C-X-C chemokine receptor type 4 (Homo sapiens), P61073 [D262N] (P61073 whole entry D262N): as the sequence (P61073 whole entry) above, with D262N counted along it

CC(C)C[C@@H](N)C(=O)NCC(=O)N[C@H](C)C(=O)N[C@H](CO)C(=O)N[C@H](Cc1c[nH]c2ccccc12)C(=O)N[C@H](Cc1cnc[nH]1)C(=O)N[C@H](CCCNC(=N)N)C(=O)N1CCC[C@@H]1C(=O)N[C@H](CC(=O)O)C(=O)N[C@H](CCCCN)C(=O)N[C@H](CCCCN)C(=O)N[C@H](CCCNC(=N)N)C(=O)NCCCCCC(=O)N[C@@H](CCCCN)C(=O)N[C@@H](CCCNC(=N)N)C(=O)N[C@@H](CCCCN)C(=O)N[C@H](C(=O)N[C@@H](CC(N)=O)C(=O)N[C@@H](CC(N)=O)C(=O)N[C@@H](CC(N)=O)C(=O)N1CCC[C@H]1C(=O)N[C@@H](CCCNC(=N)N)C(=O)N[C@H](C(=O)N[C@@H](CS)C(=O)O)[C@@H](C)O)[C@@H](C)O
IC50 [1]: 16 nM | Activity [2]: Active | Activity [3]: inactive | Activity [4]: inactive | remaining at 1 h, 1000 µM [5]: 80% | IC50 [6]: 93 nM | inhibition [6]: Dose-dependent effect | Activity [7]: Active | inhibition [8]: Dose-dependent effect | Activity [9]: inactive | inhibition [10]: 100% | Activity [11]: inactive | Activity [12]: Active | Activity (PBMC): Non-Toxic | remaining at 48 h, 1000 µM [13]: 87% | Activity [14]: inactive | Activity [15]: inactive | inhibition at 0.1 µM [16]: 16% | Activity [17]: inactive | Activity [18]: inactive | Activity [19]: inactive | Activity [20]: Active | IC50 [21]: 14 nM

c1cc(CN2CCCNCCNCCCNCC2)ccc1CN1CCCNCCNCCCNCC1
Activity [16]: Active

CC(C)C[C@@H](N)C(=O)NCC(=O)N[C@H](C)C(=O)N[C@H](CO)C(=O)N[C@H](Cc1c[nH]c2ccccc12)C(=O)N[C@H](Cc1cnc[nH]1)C(=O)N[C@H](CCCNC(=N)N)C(=O)N1CCC[C@@H]1C(=O)N[C@H](CC(=O)O)C(=O)N[C@H](CCCCN)C(=O)N[C@H](CS)C(=O)N[C@H](CS)C(=O)N[C@H](CC(C)C)C(=O)NCC(=O)N[C@H](Cc1ccc(O)cc1)C(=O)N[C@H](CCC(N)=O)C(=O)N[C@H](CCCCN)C(=O)N[C@H](CCCNC(=N)N)C(=O)N1CCC[C@@H]1C(=O)N[C@H](CC(C)C)C(=O)N1CCC[C@@H]1C(=O)NCCCCCC(=O)N[C@@H](CCCCN)C(=O)NCC(=O)N[C@@H](CC(C)C)C(=O)N[C@@H](CC(C)C)C(=O)NCC(=O)N[C@@H](CC(C)C)C(=O)N[C@@H](CO)C(=O)N[C@@H](CCCCN)C(N)=O
IC50 [21]: 147 nM

Reference: ChEMBL document CHEMBL4393672, “High affinity CXCR4 inhibitors generated by linking low affinity peptides” (Eur J Med Chem, 2019)
